Among the data in BindingDB's records for doi:10.1021/jm800174p (University of Minnesota, 2009) are Ki values, retold here.

What is called Ki is the dissociation constant of the complex between target and ligand, obtained from inhibition or displacement. High values mean weaker binding, low ones tighter binding.

SMILES strings stand for the structures.

Target in the first assay: not listed separately
Nature of the assay: Displacement of [3H]DAMGO from CCK2R-MOPR coexpressed in CHO cells. On the technique in general: In a radioligand displacement assay an active substance lowers the binding of a labelled ligand.
Compound `C[C@@H](NC(=O)[C@@H](N)Cc1ccc(O)cc1)C(=O)NCC(=O)N(C)[C@@H](Cc1ccccc1)C(=O)NCCO` [[tyrosyl-3,5-3H(N)]-D-Ala2-Mephe4-glyol5-enkephalin] had an inhibition constant Ki of 11 nM.
The same measure, in the same setting: as for `CN1C(=O)[C@H](NC(=O)Nc2cccc(OCCNC(=O)COCC(=O)NCCNC(=O)COCC(=O)N[C@H]3CC[C@@]4(O)[C@H]5Cc6cc(O)cc7c6[C@@]4(CCN5C)[C@H]3O7)c2)N=C(c2ccccc2)c2ccccc21` [1-{1-Diglycoldiamide-2-[m-(R(+)-1)ureaphenoxy]ethane}-2-(N-oxymorphyldiglycoldiamide)ethane], the figure is 7.3 nM; as for `CN1C(=O)[C@H](NC(=O)Nc2cccc(OCCNC(=O)COCC(=O)NNC(=O)COCC(=O)N[C@H]3CC[C@@]4(O)[C@H]5Cc6cc(O)cc7c6[C@@]4(CCN5C)[C@H]3O7)c2)N=C(c2ccccc2)c2ccccc21` [N-{m-[R(+)-1]Ureaphenoxy}ethyldiglycolamidehydrazide-N'-oxymorphyldiglycolamidedihydrazide], 3.9 nM; as for `CN1C(=O)[C@H](NC(=O)Nc2cccc(OCCNC(=O)COCC(=O)N[C@H]3CC[C@@]4(O)[C@H]5Cc6cc(O)cc7c6[C@@]4(CCN5C)[C@H]3O7)c2)N=C(c2ccccc2)c2ccccc21` [N-{m-[R(+)-1]Ureaphenoxy}ethyl-N'-oxymorphyldiglycoldiamide], 14.2 nM.
The same measure, in the same setting: then `CN1C(=O)[C@H](NC(=O)Nc2cccc(OCCNC(=O)COCC(=O)NCCCCCCNC(=O)COCC(=O)N[C@H]3CC[C@@]4(O)[C@H]5Cc6cc(O)cc7c6[C@@]4(CCN5C)[C@H]3O7)c2)N=C(c2ccccc2)c2ccccc21` [1-{1-Diglycoldiamide-6-[m-(R(+)-1)ureaphenoxy]ethane}-2-(N-oxymorphyldiglycoldiamide)hexane], with 16.3 nM.

For a further assay, the target named is Mu-type opioid receptor (Homo sapiens, UniProt P35372). The assay can be described thus: Displacement of [3H]DAMGO from mu opioid receptor expressed in CHO cells. The method in brief: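 Membranes came from CHO cells stably expressing MOP receptor alone or with CCK2 receptor. They were incubated with [3H]DAMGO (0.4 nM) plus increasing unlabeled ligand for 2 h at room temperature in KRH, pH 7.4, with 0.2% BSA and soybean trypsin inhibitor. Nonspecific binding was set with 1 μM DAMGO. Samples were filtered on PEI-soaked GF/C and scintillation counted; Ki and Bmax (pmol/mg protein) came from LIGAND analysis. Mean±S.E.M., 3-5 experiments.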
Chain of Mu-type opioid receptor (P35372 whole entry): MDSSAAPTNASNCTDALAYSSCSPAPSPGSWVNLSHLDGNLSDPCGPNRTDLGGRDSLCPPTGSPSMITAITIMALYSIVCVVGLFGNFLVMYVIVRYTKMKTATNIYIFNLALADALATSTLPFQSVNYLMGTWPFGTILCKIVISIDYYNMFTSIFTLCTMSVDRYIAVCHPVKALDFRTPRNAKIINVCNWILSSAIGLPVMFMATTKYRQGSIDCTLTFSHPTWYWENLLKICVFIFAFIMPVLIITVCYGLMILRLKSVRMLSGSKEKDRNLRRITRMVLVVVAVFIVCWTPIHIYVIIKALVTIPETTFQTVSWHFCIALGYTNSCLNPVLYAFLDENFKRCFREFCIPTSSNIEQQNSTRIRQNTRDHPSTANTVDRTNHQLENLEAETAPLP
Regarding `CNC(=O)COCC(=O)NCCCCNC(=O)COCC(=O)N[C@H]1CC[C@@]2(O)[C@H]3Cc4cc(O)cc5c4[C@@]2(CCN3C)[C@H]1O5` [2-({[(1S,5R,13R,14S,17S)-9,17-dihydroxy-4-methyl-12-oxa-4-azapentacyclo[9.6.1.0^{1,13}.0^{5,17}.0^{7,18}]octadeca-7(18),8,10-trien-14-yl]carbamoyl}methoxy)-N-(4-{2-[(methylcarbamoyl)methoxy]acetamido}butyl)acetamide], the Ki worked out at 29.8 nM.
